Active and inactive are the calls of the source. No cut-off for these calls is given here.

Test [1] concerns Mus musculus. The test can be described thus: Induction of bone mineral density in SAMP6 mouse assessed as spine BMD at 10 mg/kg/day, po measured after 3 months. Type of test: functional. In short, it runs like this:
(§1)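 SAMP6 mice, 5 months old, n = 5 per group, given compound in 0.5% methylcellulose by gavage daily. Dual-energy X-ray absorptiometry under pentobarbital anaesthesia (50 mg/kg ip), animals prone, at 0, 4, 8 and 12 weeks of treatment. Regions of interest were whole body, spine and left hind leg.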

Test [2] deals with Mus musculus. The test can be described thus: Induction of bone mineral density in SAMP6 mouse assessed as whole body BMD at 10 mg/kg/day, po measured after 3 months. Type of test: functional. In short, it runs like this: as §1
The subject of test [3] is Mus musculus. The experiment in a line: Induction of bone mineral density in SAMP6 mouse assessed as spine BMD at 10 mg/kg/day, po measured last 2 months. It counts as functional, organism-based. In short, it runs like this:
as §1

Test [4] concerns Mus musculus. The experiment in a line: Induction of bone mineral density in SAMP6 mouse assessed as whole body BMD at 30 mg/kg/day, po measured after 2 months. Type of test: functional, organism-based. The method, boiled down:
as §1

Test [5] can be described thus: Induction of BMP2 expression in mouse […] MC3T3-E1 cells stably transfected with mouse BMP2 promotor-luciferase assessed as upregulation rate at 0.4 uM. It counts as functional, cell-based. The method, boiled down: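 Reporter assay in murine calvarial MC3T3-E1 cells stably carrying the mouse BMP-2 promoter fused to firefly luciferase (pGL4BMP-2). Cells grown in DMEM with 10% heat-inactivated FBS at 37 °C and 5% CO2. Test compounds at 4.0 μM; lovastatin at 0.4 μM as positive control; 0.1% DMSO as negative control. Up-regulation rate = (RLU of test − RLU of negative control)/RLU of negative control × 100.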

Test [6] relates to Mus musculus. The test can be described thus: Induction of bone mineral density in SAMP6 mouse assessed as left hind leg BMD at 10 mg/kg/day, po measured after 3 months. It counts as functional. The method, boiled down: as §1
The subject of test [7] is Mus musculus. The experiment in a line: Induction of bone formation in SAMP6 mouse right femora assessed as trabecular bone volume percentage at 10 mg/kg/day, po measured after 3 months by bone histomorphometry. Type of test: functional, Trabecula. The method, boiled down:
(§2)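 SAMP6 mice, 5 months old, n = 5 per group (3 male, 2 female), randomized by initial BMD. Given compound in 0.5% methylcellulose by gavage daily for 3 months. Proximal third of the right femur fixed in 4% paraformaldehyde, cut as undecalcified sections, and scored by image analysis for histomorphometry.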

For test [8], the system named is Mus musculus. The experiment in a line: Induction of bone formation in SAMP6 mouse right femora assessed as trabecular formation surface percentage at 10 mg/kg/day, po measured after 3 months by bone histomorphometry. It counts as functional, Trabecula. In short, it runs like this: as §2
Test [9] has as its system Mus musculus. The test can be described thus: Induction of bone formation in SAMP6 mouse right femora assessed as trabecular resorption surface percentage at 10 mg/kg/day, po measured after 3 months by bone histomorphometry. Type of test: functional, Trabecula. In short, it runs like this:
as §2

The test system of test [10] is Mus musculus. The experiment in a line: Induction of bone formation in SAMP6 mouse right femora assessed as average osteoid width at 10 mg/kg/day, po measured after 3 months by bone histomorphometry. Type of test: functional. The method, boiled down:
as §2

Regarding `CC[C@H](C)C(=O)O[C@H]1C[C@@H](C)C=C2C=C[C@H](C)[C@H](CC[C@@H]3C[C@@H](O)CC(=O)O3)[C@H]21` [LOVASTATIN], the Activity in the test on Mus musculus [1] was 0.095 g/cm2; with Mus musculus [2], 0.07 g/cm2; in test [5], 20.9%; with Mus musculus [6], 0.046 g/cm2; in the test with Mus musculus [7], 7.44%; in the test on Mus musculus [8], 6.22%. In addition, the Activity in the test with Mus musculus [9] was 6.64%; in the test with Mus musculus [10], 6.59 µm. Besides, the outcome in the test on Mus musculus [3] and with Mus musculus [4] was Active.

The values above are taken from ChEMBL document CHEMBL1156262, “Substituted benzothiophene or benzofuran derivatives as a novel class of bone morphogenetic protein-2 up-regulators: synthesis, structure-activity relationships, and preventive bone loss efficacies in senescence accelerated mice (SAMP6) and ovariectomized rats” (J Med Chem, 2010).
